{"source": "paper PMC6055619", "about": "(British Journal of Haematology, 2018)", "key": {"patients with NDMM [1]": {"system": "patients with NDMM", "experiment": "Adverse events graded by NCI CTCAE v4·03", "format": "in vivo, human", "procedure,_shortened": "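AEs were recorded throughout treatment and for 30 days after the last dose, and graded by NCI CTCAE v4·03 in all patients given ≥1 dose of any study drug. Maintenance patients had responding or stable disease after 16 cycles of ixazomib-Rd induction. They then took single-agent oral ixazomib on days 1, 4, 8 and 11 of 21-day cycles, at the last-tolerated induction dose, until progression or unacceptable toxicity.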"}, "patients with NDMM [2]": {"system": "patients with NDMM", "experiment": "Phase 1 dose escalation", "format": "in vivo, human", "conditions": "twice-weekly ixazomib 3·0 or 3·7 mg plus Rd", "procedure,_shortened": "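Phase 1 tested two fixed ixazomib doses (3·0 and 3·7 mg) with a standard 3 + 3 scheme, scoring DLTs during cycle 1. MTD was the highest dose with ≤1 of 6 evaluable patients having a DLT. RP2D selection also used response rates and toxicity over later cycles.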"}, "[3]": {"experiment": "Ixazomib plasma pharmacokinetics, non-compartmental analysis", "format": "in vivo, human", "conditions": "for AUC(0-t): 3 mg, AUC0–72, geometric mean (%CV), RP2D 3·0 mg", "procedure,_shortened": "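Phase 1 patients took fixed oral ixazomib 3·0 or 3·7 mg on an empty stomach (≥1 h before or ≥2 h after a meal), on days 1, 4, 8 and 11 of a 21-day cycle. Co-dosing was lenalidomide 25 mg on days 1–14 plus dexamethasone 20 mg. Serial plasma samples were taken, and non-compartmental parameters were calculated on cycle 1 days 1 and 11. Values are reported as geometric mean (%CV).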"}, "[4]": {"conditions": "ref Gupta et al, 2015b; cited from earlier work"}, "[5]": {"conditions": "during single-agent ixazomib maintenance"}, "[6]": {"conditions": "patients who received single-agent ixazomib maintenance"}, "[7]": {"conditions": "received maintenance, n = 18, new-onset AEs during cycle ≥17"}}, "note": "“Also recorded” adds a separate entry of the source.", "data": [{"smiles": "CC(C)C[C@H](NC(=O)CNC(=O)c1cc(Cl)ccc1Cl)B(O)O", "note": "[ixazomib]", "values": [{"measurement": "New-onset drug-related grade 3 PN NEC", "setting": "patients with NDMM [1]; during maintenance", "value": 6, "unit": "%"}, {"measurement": "New-onset drug-related grade 3 hyperglycaemia", "setting": "patients with NDMM [1]; during maintenance", "value": 0, "unit": "%"}, {"measurement": "New-onset drug-related grade 3 rashes, eruptions and exanthems NEC", "setting": "patients with NDMM [1]; during maintenance", "value": 6, "unit": "%"}, {"measurement": "New-onset drug-related PN NEC", "setting": "patients with NDMM [1]; [5]", "value": 28, "unit": "%"}, {"measurement": "New-onset drug-related fatigue", "setting": "patients with NDMM [1]; [5]", "value": 11, "unit": "%"}, {"measurement": "New-onset drug-related rashes, eruptions and exanthems NEC", "setting": "patients with NDMM [1]; [5]", "value": 17, "unit": "%"}, {"measurement": "New-onset AEs resulting in dose reductions", "setting": "patients with NDMM [1]; patients who received ixazomib maintenance", "value": 33, "unit": "%"}, {"measurement": "New-onset drug-related AEs during maintenance", "setting": "patients with NDMM [1]; [6]", "value": 89, "unit": "%"}, {"measurement": "New-onset drug-related grade 3 AEs during maintenance", "setting": "patients with NDMM [1]; [6]", "value": 28, "unit": "%"}, {"measurement": "On-study deaths", "setting": "patients with NDMM [1]; received maintenance, n = 18, cycle ≥17", "value": "0 n (%)"}, {"measurement": "AE resulting in any study drug dose reduction", "setting": "patients with NDMM [1]; [7]", "value": "6 (33) n (%)"}, {"measurement": "AE resulting in discontinuation", "setting": "patients with NDMM [1]; [7]", "value": "3 (17) n (%)"}, {"measurement": "Any AE", "setting": "patients with NDMM [1]; [7]", "value": "16 (89) n (%)"}, {"measurement": "Any SAE", "setting": "patients with NDMM [1]; [7]", "value": "2 (11) n (%)"}, {"measurement": "Any drug-related AE", "setting": "patients with NDMM [1]; [7]", "value": "16 (89) n (%)"}, {"measurement": "Any drug-related SAE", "setting": "patients with NDMM [1]; [7]", "value": "2 (11) n (%)"}, {"measurement": "Any drug-related grade ≥3 AE", "setting": "patients with NDMM [1]; [7]", "value": "5 (28) n (%)"}, {"measurement": "Any grade ≥3 AE", "setting": "patients with NDMM [1]; [7]", "value": "8 (44) n (%)"}, {"measurement": "Drug-related ALT increased, All-grade", "setting": "patients with NDMM [1]; [7]", "value": "1 (6) n (%)"}, {"measurement": "Drug-related ALT increased, Grade 3", "setting": "patients with NDMM [1]; [7]", "value": "0 n (%)"}, {"measurement": "Drug-related Anxiety, All-grade", "setting": "patients with NDMM [1]; [7]", "value": "0 n (%)"}, {"measurement": "Drug-related Anxiety, Grade 3", "setting": "patients with NDMM [1]; [7]", "value": "0 n (%)"}, {"measurement": "Drug-related Constipation, All-grade", "setting": "patients with NDMM [1]; [7]", "value": "0 n (%)"}, {"measurement": "Drug-related Constipation, Grade 3", "setting": "patients with NDMM [1]; [7]", "value": "0 n (%)"}, {"measurement": "Drug-related Diarrhoea, All-grade", "setting": "patients with NDMM [1]; [7]", "value": "5 (28) n (%)"}, {"measurement": "Drug-related Diarrhoea, Grade 3", "setting": "patients with NDMM [1]; [7]", "value": "1 (6) n (%)"}, {"measurement": "Drug-related Dizziness, All-grade", "setting": "patients with NDMM [1]; [7]", "value": "1 (6) n (%)"}, {"measurement": "Drug-related Dizziness, Grade 3", "setting": "patients with NDMM [1]; [7]", "value": "0 n (%)"}, {"measurement": "Drug-related Dysgeusia, All-grade", "setting": "patients with NDMM [1]; [7]", "value": "0 n (%)"}, {"measurement": "Drug-related Dysgeusia, Grade 3", "setting": "patients with NDMM [1]; [7]", "value": "0 n (%)"}, {"measurement": "Drug-related Fatigue, All-grade", "setting": "patients with NDMM [1]; [7]", "value": "2 (11) n (%)"}, {"measurement": "Drug-related Fatigue, Grade 3", "setting": "patients with NDMM [1]; [7]", "value": "0 n (%)"}, {"measurement": "Drug-related Hyperglycaemia, All-grade", "setting": "patients with NDMM [1]; [7]", "value": "2 (11) n (%)"}, {"measurement": "Drug-related Hyperglycaemia, Grade 3", "setting": "patients with NDMM [1]; [7]", "value": "0 n (%)"}, {"measurement": "Drug-related Hyponatraemia, All-grade", "setting": "patients with NDMM [1]; [7]", "value": "0 n (%)"}, {"measurement": "Drug-related Hyponatraemia, Grade 3", "setting": "patients with NDMM [1]; [7]", "value": "0 n (%)"}, {"measurement": "Drug-related Insomnia, All-grade", "setting": "patients with NDMM [1]; [7]", "value": "0 n (%)"}, {"measurement": "Drug-related Insomnia, Grade 3", "setting": "patients with NDMM [1]; [7]", "value": "0 n (%)"}, {"measurement": "Drug-related Muscle spasms, All-grade", "setting": "patients with NDMM [1]; [7]", "value": "0 n (%)"}, {"measurement": "Drug-related Muscle spasms, Grade 3", "setting": "patients with NDMM [1]; [7]", "value": "0 n (%)"}, {"measurement": "Drug-related Muscular weakness, All-grade", "setting": "patients with NDMM [1]; [7]", "value": "2 (11) n (%)"}, {"measurement": "Drug-related Muscular weakness, Grade 3", "setting": "patients with NDMM [1]; [7]", "value": "1 (6) n (%)"}, {"measurement": "Drug-related Nausea, All-grade", "setting": "patients with NDMM [1]; [7]", "value": "6 (33) n (%)"}, {"measurement": "Drug-related Nausea, Grade 3", "setting": "patients with NDMM [1]; [7]", "value": "1 (6) n (%)"}, {"measurement": "Drug-related Neutropenia, All-grade", "setting": "patients with NDMM [1]; [7]", "value": "0 n (%)"}, {"measurement": "Drug-related Neutropenia, Grade 3", "setting": "patients with NDMM [1]; [7]", "value": "0 n (%)"}, {"measurement": "Drug-related Neutrophil count decreased, All-grade", "setting": "patients with NDMM [1]; [7]", "value": "1 (6) n (%)"}, {"measurement": "Drug-related Neutrophil count decreased, Grade 3", "setting": "patients with NDMM [1]; [7]", "value": "1 (6) n (%)"}, {"measurement": "Drug-related PN NEC, All-grade", "setting": "patients with NDMM [1]; [7]", "value": "5 (28) n (%)"}, {"measurement": "Drug-related PN NEC, Grade 3", "setting": "patients with NDMM [1]; [7]", "value": "1 (6) n (%)"}, {"measurement": "Drug-related Peripheral oedema, All-grade", "setting": "patients with NDMM [1]; [7]", "value": "2 (11) n (%)"}, {"measurement": "Drug-related Peripheral oedema, Grade 3", "setting": "patients with NDMM [1]; [7]", "value": "0 n (%)"}, {"measurement": "Drug-related Pneumonia, All-grade", "setting": "patients with NDMM [1]; [7]", "value": "0 n (%)"}, {"measurement": "Drug-related Pneumonia, Grade 3", "setting": "patients with NDMM [1]; [7]", "value": "0 n (%)"}, {"measurement": "Drug-related Rashes, eruptions and exanthems NEC, All-grade", "setting": "patients with NDMM [1]; [7]", "value": "3 (17) n (%)"}, {"measurement": "Drug-related Rashes, eruptions and exanthems NEC, Grade 3", "setting": "patients with NDMM [1]; [7]", "value": "1 (6) n (%)"}, {"measurement": "Drug-related Thrombocytopenia, All-grade", "setting": "patients with NDMM [1]; [7]", "value": "0 n (%)"}, {"measurement": "Drug-related Thrombocytopenia, Grade 3", "setting": "patients with NDMM [1]; [7]", "value": "0 n (%)"}, {"measurement": "Drug-related Vomiting, All-grade", "setting": "patients with NDMM [1]; [7]", "value": "3 (17) n (%)"}, {"measurement": "Drug-related Vomiting, Grade 3", "setting": "patients with NDMM [1]; [7]", "value": "1 (6) n (%)"}, {"measurement": "Dose-limiting toxicities in cycle 1", "setting": "patients with NDMM [2]", "value": "No dose‐limiting toxicities; also recorded: no DLTs"}, {"measurement": "Tmax", "setting": "[3]; human, plasma, oral", "value": 1, "unit": "h"}, {"measurement": "AUC(0-t)", "setting": "[3]; human, plasma, oral, day 1", "value": 315, "unit": "ng·h/mL"}, {"measurement": "AUC(0-t)", "setting": "[3]; human, plasma, oral, day 11", "value": 1110, "unit": "ng·h/mL"}, {"measurement": "Pharmacokinetic interaction of ixazomib with Rd", "setting": "[3]; pharmacokinetic data similar to other studies", "value": "no pharmacokinetic interaction"}, {"measurement": "Effects on QTc or heart rate", "setting": "[4]", "value": "no clinically meaningful effects"}]}]}
